What was measured:
[1] = substrate: CC(=O)OCC1=C(C(=O)O)N2C(=O)[C@@H](NC(=O)Cc3cccs3)[C@H]2SC1; test: (§1) Ratio of Kcat to Km of Aeromonas caviae A324R metallo-beta-lactamase IMP-19 expressed in Escherichia coli DH5alpha by computerized microacidimetric method
Summary of the method: (§2)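 IMP-19 purified from sonicated recombinant E. coli DH5alpha(pIP19). Purification: SP Sepharose in 50 mM MES-NaOH pH 6.0 with 0–500 mM NaCl gradient, then 5 mM ZnCl2 and Superose 12 in 20 mM MES-NaOH–100 mM NaCl pH 6.0; purity >97% by SDS-PAGE. Km and kcat measured three times by computerized microacidimetry; variation coefficients at most 10%.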

[2] = substrate: CC(C)(O/N=C(\C(=O)N[C@@H]1C(=O)N2C(C(=O)[O-])=C(C[n+]3ccccc3)CS[C@H]12)c1csc(N)n1)C(=O)O; test: as §1; summary of the method: as §2
[3] = substrate: CC1(C)S[C@@H]2[C@H](NC(=O)Cc3ccccc3)C(=O)N2[C@H]1C(=O)O; test: as §1; summary of the method: as §2
[4] = substrate: CC1(C)S[C@@H]2[C@H](NC(=O)[C@H](C(=O)O)c3ccsc3)C(=O)N2[C@H]1C(=O)O; test: as §1; summary of the method: as §2
[5] = substrate: CC1(C)S[C@@H]2[C@H](NC(=O)[C@H](N)c3ccc(O)cc3)C(=O)N2[C@H]1C(=O)O; test: as §1; summary of the method: as §2
[6] = substrate: CCN1CCN(C(=O)N[C@@H](C(=O)N[C@@H]2C(=O)N3[C@@H]2SC(C)(C)[C@@H]3C(=O)O)c2ccccc2)C(=O)C1=O; test: as §1; summary of the method: as §2
[7] = substrate: CO/N=C(\C(=O)N[C@@H]1C(=O)N2C(C(=O)O)=C(COC(C)=O)CS[C@H]12)c1csc(N)n1; test: as §1; summary of the method: as §2
[8] = substrate: CO/N=C(\C(=O)N[C@@H]1C(=O)N2C(C(=O)O)=C(COC(N)=O)CS[C@H]12)c1ccco1; test: as §1; summary of the method: as §2
[9] = substrate: CO/N=C(\C(=O)N[C@@H]1C(=O)N2C(C(=O)[O-])=C(C[n+]3cccc4c3CCC4)CS[C@H]12)c1csc(N)n1; test: as §1; summary of the method: as §2
[10] = substrate: CO[C@@]1(NC(=O)Cc2cccs2)C(=O)N2C(C(=O)O)=C(COC(N)=O)CS[C@@H]21; test: as §1; summary of the method: as §2
[11] = substrate: C[C@@H](O)[C@H]1C(=O)N2C(C(=O)O)=C(SCCNC=N)C[C@H]12; test: as §1; summary of the method: as §2
[12] = substrate: C[C@@H](O)[C@H]1C(=O)N2C(C(=O)O)=C(S[C@@H]3CN[C@H](C(=O)N(C)C)C3)[C@H](C)[C@H]12; test: as §1; summary of the method: as §2
[13] = substrate: CC(=O)OCC1=C(C(=O)O)N2C(=O)[C@@H](NC(=O)Cc3cccs3)[C@H]2SC1; test: (§3) Activity of Aeromonas caviae A324R metallo-beta-lactamase IMP-19 expressed in Escherichia coli DH5alpha by computerized microacidimetric method; summary of the method: as §2
[14] = substrate: CC(C)(O/N=C(\C(=O)N[C@@H]1C(=O)N2C(C(=O)[O-])=C(C[n+]3ccccc3)CS[C@H]12)c1csc(N)n1)C(=O)O; test: as §3; summary of the method: as §2
[15] = substrate: CC1(C)S[C@@H]2[C@H](NC(=O)Cc3ccccc3)C(=O)N2[C@H]1C(=O)O; test: as §3; summary of the method: as §2
[16] = substrate: CC1(C)S[C@@H]2[C@H](NC(=O)[C@H](C(=O)O)c3ccsc3)C(=O)N2[C@H]1C(=O)O; test: as §3; summary of the method: as §2
[17] = substrate: CC1(C)S[C@@H]2[C@H](NC(=O)[C@H](N)c3ccc(O)cc3)C(=O)N2[C@H]1C(=O)O; test: as §3; summary of the method: as §2
[18] = substrate: CCN1CCN(C(=O)N[C@@H](C(=O)N[C@@H]2C(=O)N3[C@@H]2SC(C)(C)[C@@H]3C(=O)O)c2ccccc2)C(=O)C1=O; test: as §3; summary of the method: as §2
[19] = substrate: CO/N=C(\C(=O)N[C@@H]1C(=O)N2C(C(=O)O)=C(COC(C)=O)CS[C@H]12)c1csc(N)n1; test: as §3; summary of the method: as §2
[20] = substrate: CO/N=C(\C(=O)N[C@@H]1C(=O)N2C(C(=O)O)=C(COC(N)=O)CS[C@H]12)c1ccco1; test: as §3; summary of the method: as §2
[21] = substrate: CO/N=C(\C(=O)N[C@@H]1C(=O)N2C(C(=O)[O-])=C(C[n+]3cccc4c3CCC4)CS[C@H]12)c1csc(N)n1; test: as §3; summary of the method: as §2
[22] = substrate: CO[C@@]1(NC(=O)Cc2cccs2)C(=O)N2C(C(=O)O)=C(COC(N)=O)CS[C@@H]21; test: as §3; summary of the method: as §2
[23] = substrate: C[C@@H](O)[C@H]1C(=O)N2C(C(=O)O)=C(SCCNC=N)C[C@H]12; test: as §3; summary of the method: as §2
[24] = substrate: C[C@@H](O)[C@H]1C(=O)N2C(C(=O)O)=C(S[C@@H]3CN[C@H](C(=O)N(C)C)C3)[C@H](C)[C@H]12; test: as §3; summary of the method: as §2
[25] = substrate: C[C@H]1[C@H](NC(=O)/C(=N\OC(C)(C)C(=O)O)c2csc(N)n2)C(=O)N1S(=O)(=O)O; test: as §3; summary of the method: as §2

B1: IMP-19 (Aeromonas caviae), A8QUY6 (protein)
chain: MKKLFVLCVCFLCSITAAGAALPDLKIEKLEEGVYVHTSFEEVNGWGVVSKHGLVVLVNTDAYLIDTPFTATDTEKLVNWFVERGYKIKGTISSHFHSDSTGGIEWLNSQSIPTYASELTNELLKKDGKVQAKNSFSGVSYWLVKNKIEVFYPGPGHTQDNVVVWLPEKKILFGGCFVKPDGLGNLGDANLEAWPKSAKILMSKYVKAKLVVSSHSEIGDASLLKRTWEQAVKGLNESKKPSQPSN
kcat/Km [1]: 0.14 | kcat/Km [2]: 0.32 | kcat/Km [3]: 4.91 | kcat/Km [4]: 4.88 | kcat/Km [5]: 2.2 | kcat/Km [6]: 0.28 | kcat/Km [7]: 0.33 | kcat/Km [8]: 0.17 | kcat/Km [9]: 0.3 | kcat/Km [10]: 0.29 | kcat/Km [11]: 0.26 | kcat/Km [12]: 0.14 | Km [13]: 76 µM | kcat [13]: 11 s⁻¹ | Km [14]: 20 µM | kcat [14]: 6.4 s⁻¹ | Km [15]: 206 µM | kcat [15]: 1010 s⁻¹ | Km [16]: 140 µM | kcat [16]: 683 s⁻¹ | Km [17]: 207 µM | kcat [17]: 456 s⁻¹ | Km [18]: 148 µM | kcat [18]: 41.2 s⁻¹ | Km [19]: 61 µM | kcat [19]: 20.1 s⁻¹ | Km [20]: 95 µM | kcat [20]: 16.4 s⁻¹ | Km [21]: 48 µM | kcat [21]: 14.3 s⁻¹ | Km [22]: 33 µM | kcat [22]: 9.7 s⁻¹ | Km [23]: 100 µM | kcat [23]: 26.5 s⁻¹ | Km [24]: 7 µM | kcat [24]: 1 s⁻¹ | kcat [25]: < 0.1 s⁻¹

Source: ChEMBL document CHEMBL1137670, “First occurrence of an IMP metallo-beta-lactamase in Aeromonas caviae: IMP-19 in an isolate from France” (2007)
